{"data": "Results gathered from unrelated publications", "target": "Serine/threonine-protein kinase PLK2 (PLK2, Homo sapiens, UniProt Q9NYY3)"}
{"Compound": "O=C1CCc2cc(Nc3cc(OC4CCOCC4)c([N+](=O)[O-])cc3Cl)ccc2N1", "test": "cell-free assay, competition with immobilised ligand", "setting": "1 µM", "endpoint": "remaining binding", "result": "92%"}
{"Compound": "O=C(Nc1cnn(-c2csc(C(=O)NC3COC3)c2)c1)Nc1ccccc1Cl", "test": "enzyme activity, inhibitor", "setting": "5 µM", "endpoint": "remaining activity", "result": "86%"}
{"Compound": "CCN(CC)CCNC(=O)c1c(C)[nH]c(/C=C2\\C(=O)Nc3ccc(F)cc32)c1C", "test": "enzyme activity, inhibitor", "setting": "0.3 µM", "endpoint": "inhibition", "result": "-2%"}
{"Compound": "CCCCN(CCCC)C(=O)CN1C[C@H](c2cc(OC)c3c(c2)OCO3)[C@@H](C(=O)O)[C@@H]1CC(C)(C)CCC", "test": "cell-free assay, competition with immobilised ligand", "setting": "1 µM", "endpoint": "remaining binding", "result": "67.1%"}
{"Compound": "C[S+]([O-])c1ccc(-c2nc(-c3ccncc3)c(-c3ccc(F)cc3)[nH]2)cc1 (stereo not drawn)", "test": "cell-free assay", "setting": "0.5 µM", "endpoint": "remaining signal", "result": "95.6%"}
{"Compound": "Cc1ccc(Nc2nccc(N(C)c3ccc4c(C)n(C)nc4c3)n2)cc1S(N)(=O)=O", "test": "enzyme activity, inhibitor", "setting": "10 µM", "endpoint": "inhibition", "result": "-4%"}
{"Compound": "CC(C)(O)[C@H]1CC[C@H](Nc2ccc3ncc(-c4cccc(C(F)(F)F)c4)n3n2)CC1", "test": "enzyme activity, inhibitor", "setting": "1 µM", "endpoint": "remaining activity", "result": "93.5%"}
{"Compound": "COc1cc2ncnc(Nc3ccc(Oc4ccccc4)c(C)c3C)c2cc1OC", "test": "enzyme activity, inhibitor", "setting": "1 µM", "endpoint": "inhibition", "result": "1%"}
{"Compound": "Cc1sc(C(=O)NC2COC2)cc1-n1cc(NC(=O)Nc2c(F)cccc2Cl)cn1", "test": "enzyme activity, inhibitor", "setting": "10 µM", "endpoint": "remaining activity", "result": "95.2%"}
{"Compound": "Cc1cc(NC(=O)c2cccc3cc(-c4cccc5[nH]nc(N)c45)ccc23)ccc1F", "test": "enzyme activity, inhibitor", "setting": "0.1 µM", "endpoint": "activity vs control", "result": "91%"}
{"Compound": "N#CCCc1ccc2c(c1)-c1[nH]c3ccc([N+](=O)[O-])cc3c1CC(=O)N2", "test": "cell-free assay", "setting": "0.5 µM", "endpoint": "remaining signal", "result": "99%"}
{"Compound": "CCCS(=O)(=O)Nc1ccc(F)c(C(=O)c2c[nH]c3ncc(-c4ccc(Cl)cc4)cc23)c1F", "test": "enzyme activity, inhibitor", "setting": "1 µM", "endpoint": "inhibition", "result": "< 10%"}
{"Compound": "O=C(O)[C@H]1[C@H](Cn2nnc3ccccc3c2=O)CC[C@@H]1C(=O)c1ccc(OCCC2CCOCC2)cc1", "test": "cell-free assay, competition with immobilised ligand", "setting": "1 µM", "endpoint": "remaining binding", "result": "100%"}
{"Compound": "N[C@@H]1CCN(c2nccc(-c3cnn4ncccc34)n2)C1", "test": "binding", "setting": "1 µM", "endpoint": "remaining binding", "result": "100%"}
{"Compound": "CCOc1cc(-c2nncn2C)ccc1Nc1ncc2cc(C)nc(NCC(C)(C)C)c2n1", "test": "enzyme activity, inhibitor, FRET", "setting": "1 µM", "endpoint": "inhibition", "result": "< 15%"}
{"Compound": "CC(C)(C)c1nc(-c2cccc(NS(=O)(=O)c3c(F)cccc3F)c2F)c(-c2ccnc(N)n2)s1", "test": "enzyme activity, inhibitor, radiometric", "setting": "1 µM", "endpoint": "remaining activity", "result": "94%"}
{"Compound": "CO[C@@H](C)c1c(Nc2ccc([C@H](N(C)C(=O)C3CCS(=O)(=O)CC3)C(F)(F)F)cc2)cnc2cc(Cl)nn12", "test": "cell-free assay, competition with immobilised ligand", "setting": "1 µM", "endpoint": "remaining binding", "result": "100%"}
{"Compound": "COc1cc(-c2cc(-c3ccc(N4CCNCC4)cc3)cnc2C)cc(OC)c1OC", "test": "enzyme activity, inhibitor", "setting": "0.1 µM", "endpoint": "inhibition", "result": "7%"}
{"Compound": "CC(=O)C1=C(C)N(c2cccc(C(F)(F)F)c2)C(=O)N[C@@H]1c1ccc(C#N)nc1", "test": "cell-free assay, competition with immobilised ligand", "setting": "1 µM", "endpoint": "remaining binding", "result": "97.8%"}
{"Compound": "CC/C(=N\\NC(=O)NCc1cccc(O)c1)c1ccc(O)c(C)c1O", "test": "enzyme activity, inhibitor", "setting": "0.1 µM", "endpoint": "inhibition", "result": "1.3%"}
{"Compound": "O=C(O)c1cc(-c2ccc(C3CCNCC3)cc2)c2ccc(-c3ccc(C(F)(F)F)cc3)cc2c1", "test": "cell-free assay, competition with immobilised ligand", "setting": "1 µM", "endpoint": "remaining binding", "result": "100%"}
{"Compound": "O=C1Nc2ccc(Cl)cc2C1=Cc1cc(Cl)c(O)c(Cl)c1", "test": "cell-free assay", "setting": "0.5 µM", "endpoint": "remaining signal", "result": "95.4%"}
{"Compound": "C[C@H](c1ccnc(Nc2nc3ccc(-c4cc(N(C)C)ncn4)cc3[nH]2)c1)N1CCN(C(=O)CC(F)(F)F)CC1", "test": "cell-free assay, competition with immobilised ligand", "setting": "0.1 µM", "endpoint": "remaining binding", "result": "100%"}
{"Compound": "CNC(=O)c1cc(Oc2ccc(NC(=O)Nc3ccc(Cl)c(C(F)(F)F)c3)cc2)ccn1", "test": "enzyme activity, inhibitor", "setting": "10 µM", "endpoint": "inhibition", "result": "15%"}
